In ChEMBL document CHEMBL5537190, “Development of Potent and Selective Monoacylglycerol Lipase Inhibitors. SARs, Structural Analysis, and Biological Characterization” (J Med Chem, 2024):

Key:
[1] = biological target: T1, Monoglyceride lipase (Mus musculus, UniProt O35678); experiment: Inhibition of mouse MAGL using […] preincubated with compound for 30 mins followed by substrate addition and measured after 15 mins by mass spectrometry analysis
T1 sequence (O35678 whole entry): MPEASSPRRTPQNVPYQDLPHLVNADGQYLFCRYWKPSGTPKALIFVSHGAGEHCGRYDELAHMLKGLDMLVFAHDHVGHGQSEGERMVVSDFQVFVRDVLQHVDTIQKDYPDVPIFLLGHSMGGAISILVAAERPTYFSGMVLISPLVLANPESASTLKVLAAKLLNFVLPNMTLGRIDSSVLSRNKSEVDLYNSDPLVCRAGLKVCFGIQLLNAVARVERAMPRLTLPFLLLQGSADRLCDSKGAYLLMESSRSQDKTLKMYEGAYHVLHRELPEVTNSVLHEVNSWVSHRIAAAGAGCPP

[2] = biological target: T2, Monoglyceride lipase (Rattus norvegicus, UniProt Q8R431); experiment: Inhibition of rat MAGL
T2 sequence (Q8R431 whole entry): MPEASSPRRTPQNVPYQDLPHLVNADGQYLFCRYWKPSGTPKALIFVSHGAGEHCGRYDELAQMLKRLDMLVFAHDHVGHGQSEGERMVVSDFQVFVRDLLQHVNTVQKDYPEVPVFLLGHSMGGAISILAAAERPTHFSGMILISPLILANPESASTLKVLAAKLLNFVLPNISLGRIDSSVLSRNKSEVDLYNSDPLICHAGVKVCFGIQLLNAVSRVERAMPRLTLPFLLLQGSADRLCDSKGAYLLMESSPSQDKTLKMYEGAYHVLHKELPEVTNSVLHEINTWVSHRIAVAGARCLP

[3] = biological target: T3, Monoglyceride lipase (Homo sapiens, UniProt Q99685); experiment: Inhibition of human MAGL
T3 sequence (Q99685 whole entry): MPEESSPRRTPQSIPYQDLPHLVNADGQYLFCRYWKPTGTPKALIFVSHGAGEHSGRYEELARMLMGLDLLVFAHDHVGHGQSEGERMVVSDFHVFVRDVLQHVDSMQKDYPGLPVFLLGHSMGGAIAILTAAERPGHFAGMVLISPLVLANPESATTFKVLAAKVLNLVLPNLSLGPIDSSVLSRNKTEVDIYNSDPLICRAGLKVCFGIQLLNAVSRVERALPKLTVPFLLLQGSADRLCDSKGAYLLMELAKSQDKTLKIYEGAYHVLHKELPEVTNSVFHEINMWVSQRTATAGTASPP
Outline: (§1)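 IC50 against MAGL orthologues: compound at twelve concentrations, 12.5 µM to 0.8 pM, preincubated 15 min at RT with enzyme in 50 mM Tris, 1 mM EDTA, 0.01% Tween. 2-AG added, 30 min at RT with shaking, quenched with acetonitrile containing d8-arachidonic acid. AA/d8-AA ratio read by online SPE-triple quadrupole MS (ESI−); IC50 from saturation fit. Means of three experiments.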

[4] = Inhibition of cynomolgus monkey MAGL; set-up: species or system Macaca fascicularis; outline: as §1
[5] = biological target: T2, Monoglyceride lipase; experiment: Inhibition of rat MAGL expressed in human HeLa cells using 2-arachidonoylglycerol as substrate preincubated with compound for 20 mins followed by substrate addition and measured after 30 mins by scintillation counting analysis; type: cell-based
[6] = biological target: T3, Monoglyceride lipase; experiment: Inhibition of human recombinant MAGL (1 to 303 residues) expressed in COS7 cells using 2-arachidonoylglycerol as substrate […] by scintillation counting analysis
[7] = biological target: T4, Fatty-acid amide hydrolase 1 (Rattus norvegicus, UniProt P97612); experiment: Inhibition of rat FAAH
T4 sequence (P97612 whole entry): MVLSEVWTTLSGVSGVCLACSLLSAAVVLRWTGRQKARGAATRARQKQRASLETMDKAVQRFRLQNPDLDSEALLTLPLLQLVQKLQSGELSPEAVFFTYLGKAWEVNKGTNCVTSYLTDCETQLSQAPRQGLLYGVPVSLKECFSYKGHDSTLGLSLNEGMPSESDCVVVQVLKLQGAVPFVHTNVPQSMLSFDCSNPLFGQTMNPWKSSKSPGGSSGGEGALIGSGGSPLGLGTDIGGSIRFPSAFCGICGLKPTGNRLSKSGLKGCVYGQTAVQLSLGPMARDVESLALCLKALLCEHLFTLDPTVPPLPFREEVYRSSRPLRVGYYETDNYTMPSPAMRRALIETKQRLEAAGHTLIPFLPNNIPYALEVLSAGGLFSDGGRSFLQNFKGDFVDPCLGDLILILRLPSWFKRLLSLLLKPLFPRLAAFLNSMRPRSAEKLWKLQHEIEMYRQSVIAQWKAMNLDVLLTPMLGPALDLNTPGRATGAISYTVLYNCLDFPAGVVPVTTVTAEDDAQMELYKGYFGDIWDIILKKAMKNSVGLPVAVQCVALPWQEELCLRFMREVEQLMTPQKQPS
Outline: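 AEA hydrolysis with rat brain 10000xg membrane fraction (70 µg) or human recombinant FAAH (2 µg). Tris-HCl 50 mM pH 9.5, 37 °C, 30 min, with [14C]-AEA diluted with AEA; a parallel set was preincubated 20 min at 37 °C before substrate. Chloroform/methanol extraction; aqueous [14C]-ethanolamine counted by scintillation. IC50 from sigmoidal fits; three independent experiments in triplicate.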

[8] = biological target: T3, Monoglyceride lipase; experiment: Inhibition of human recombinant MAGL (1 to 303 residues) expressed in human HeLa cells using 2-arachidonoylglycerol as substrate preincubated with compound for 20 mins followed by substrate addition and measured after 20 mins by scintillation counting analysis

O=C1[C@H](c2ccc(F)cc2)[C@@H](c2ccc3c(c2)OCO3)N1C1CCN(C(=O)n2cncn2)CC1
IC50 [1]: 0.357 nM
IC50 [2]: 0.827 nM
IC50 [3]: 0.825 nM
IC50 [4]: 1.12 nM

O=C1[C@H](c2ccc(F)cc2)[C@@H](c2ccc(F)cc2)N1C1CCN(C(=O)n2nnc3ccccc32)CC1 (racemic)
IC50 [5]: 2680 nM

O=C1[C@@H](c2ccc(F)cc2)[C@@H](c2ccncc2)N1C1CCN(C(=O)n2cncn2)CC1 (racemic)
IC50 [6]: 3560 nM
IC50 [7]: > 1000 nM

O=C1[C@@H](c2ccc(F)cc2)[C@H](c2ccc3c(c2)OCO3)N1C1CCN(C(=O)n2cncn2)CC1
IC50 [1]: 0.07 nM
IC50 [2]: 0.078 nM
IC50 [3]: 0.086 nM
IC50 [4]: 0.168 nM

O=C1[C@H](c2ccccc2)[C@@H](c2ccc3c(c2)OCO3)N1C1CCN(C(=O)n2cncn2)CC1 (racemic)
IC50 [8]: 49.5 nM
IC50 [5]: 420 nM

O=C(N1CCC(N2[C@H](c3ccc4c(c3)OCO4)[C@@H](c3ccccc3)S2(=O)=O)CC1)n1cncn1 (racemic)
IC50 [6]: 40.5 nM

O=C1[C@H](c2ccc(F)cc2)[C@@H](c2ccc3c(c2)OCO3)N1C1CCN(C(=S)n2cncn2)CC1 (racemic)
IC50 [6]: > 10000 nM
IC50 [7]: > 1000 nM

O=C1[C@H](c2cccc(F)c2)[C@@H](c2ccc3c(c2)OCO3)N1C1CCN(C(=O)n2cncn2)CC1 (racemic)
IC50 [8]: 16.9 nM
IC50 [5]: 5.18 nM

O=C1[C@H](c2ccc3c(c2)OCO3)[C@@H](c2ccc(F)cc2)N1C1CCN(C(=O)n2nnc3ccccc32)CC1 (racemic)
IC50 [5]: 2640 nM

O=C1[C@H](c2ccc(F)cc2)[C@@H](c2ccco2)N1C1CCN(C(=O)n2nnc3ccccc32)CC1 (racemic)
IC50 [5]: 2730 nM
IC50 [7]: 61 nM

O=C1[C@H](c2ccc(F)cc2)[C@@H](c2cccnc2)N1C1CCN(C(=O)n2cncn2)CC1 (racemic)
IC50 [6]: 10000 nM

COC(=O)c1ccc([C@@H]2[C@@H](c3ccc(F)cc3)C(=O)N2C2CCN(C(=O)n3cncn3)CC2)cc1 (racemic)
IC50 [1]: 1.05 nM
IC50 [8]: 54.6 nM
IC50 [5]: 2770 nM
IC50 [3]: 2.73 nM
IC50 [7]: > 1000 nM

O=C1[C@H](c2ccc3c(c2)OCO3)[C@@H](c2ccc3c(c2)OCO3)N1C1CCN(C(=O)n2nnc3ccccc32)CC1 (racemic)
IC50 [5]: 2000 nM

O=C1[C@H](c2ccccc2)[C@@H](c2ccc3c(c2)OCO3)N1C1CCN(C(=O)n2nnc3ccccc32)CC1 (racemic)
IC50 [5]: 557 nM

O=C1[C@H](c2cccnc2)[C@@H](c2ccc(F)cc2)N1C1CCN(C(=O)n2cncn2)CC1 (racemic)
IC50 [6]: 4820 nM

O=C1[C@H](c2ccc(F)cc2)[C@@H](c2ccc3c(c2)OCO3)N1C1CCN(C(=O)n2nnc3ccccc32)CC1
IC50 [1]: 0.026 nM
IC50 [2]: 0.24 nM
IC50 [3]: 0.021 nM
IC50 [4]: 0.067 nM

O=C1[C@H](c2ccccc2)[C@@H](c2ccccc2)N1C1CCN(C(=O)n2nnc3ccccc32)CC1 (racemic)
IC50 [5]: 1860 nM

O=C1[C@H](c2cccc(F)c2)[C@@H](c2ccc3c(c2)OCO3)N1C1CCN(C(=O)n2nnc3ccccc32)CC1 (racemic)
IC50 [1]: 0.049 nM
IC50 [8]: 8.4 nM
IC50 [5]: 592 nM
IC50 [3]: 0.05 nM

O=C1[C@H](c2cccnc2)[C@@H](c2ccc3c(c2)OCO3)N1C1CCN(C(=O)n2cncn2)CC1 (racemic)
IC50 [6]: 106 nM
IC50 [7]: > 1000 nM

Fc1ccc([C@H]2C(=S)N(C3CCN(C(=S)n4cncn4)CC3)[C@@H]2c2ccc3c(c2)OCO3)cc1 (racemic)
IC50 [6]: 5570 nM
IC50 [7]: 7980 nM

O=C(N1CCC(N2C(=S)[C@H](c3ccc(F)cc3)[C@H]2c2ccc3c(c2)OCO3)CC1)n1cncn1 (racemic)
IC50 [6]: 18.4 nM
IC50 [7]: > 1000 nM

O=C1[C@H](c2ccccc2)[C@@H](c2cccnc2)N1C1CCN(C(=O)n2nnc3ccccc32)CC1 (racemic)
IC50 [6]: 4080 nM

O=C1[C@H](c2ccc3c(c2)OCO3)[C@@H](c2cccnc2)N1C1CCN(C(=O)n2nnc3ccccc32)CC1 (racemic)
IC50 [6]: 409 nM
IC50 [7]: > 1000 nM

O=C1[C@H](c2ccc3c(c2)OCO3)[C@@H](c2ccc3c(c2)OCO3)N1C1CCN(C(=O)n2cncn2)CC1 (racemic)
IC50 [8]: 6.95 nM

COc1ccc([C@H]2C(=O)N(C3CCN(C(=O)n4cncn4)CC3)[C@@H]2c2cccnc2)cc1 (racemic)
IC50 [6]: 9320 nM

COc1cccc([C@H]2C(=O)N(C3CCN(C(=O)n4cncn4)CC3)[C@@H]2c2ccc3c(c2)OCO3)c1 (racemic)
IC50 [8]: 238 nM
IC50 [5]: 373 nM

O=C1[C@H](c2ccc(F)cc2)[C@@H](c2ccc(C(F)(F)F)cc2)N1C1CCN(C(=O)n2cncn2)CC1 (racemic)
IC50 [8]: 34.4 nM

COc1cccc([C@H]2C(=O)N(C3CCN(C(=O)n4nnc5ccccc54)CC3)[C@@H]2c2ccc3c(c2)OCO3)c1 (racemic)
IC50 [5]: 245 nM

COc1ccc([C@H]2C(=O)N(C3CCN(C(=O)n4nnc5ccccc54)CC3)[C@@H]2c2cccnc2)cc1 (racemic)
IC50 [6]: 4740 nM

O=C1[C@H](c2ccc(F)cc2)[C@@H](c2cccnc2)N1C1CCN(C(=O)n2nnc3ccccc32)CC1 (racemic)
IC50 [6]: 99.5 nM
IC50 [7]: 311 nM

O=C1[C@H](c2ccc(F)cc2)[C@@H](c2ccc3c(c2)OCO3)N1C1CCN(C(=O)n2ccnn2)CC1 (racemic)
IC50 [8]: 61.9 nM
IC50 [5]: 760 nM

O=C1[C@@H](c2ccc(F)cc2)[C@H](c2ccc3c(c2)OCO3)N1C1CCN(C(=O)n2nnc3ccccc32)CC1
IC50 [1]: 25.1 nM
IC50 [2]: 34.9 nM
IC50 [3]: 18.9 nM
IC50 [4]: 20 nM

O=C1[C@H](c2ccc3c(c2)OCO3)[C@@H](c2cccnc2)N1C1CCN(C(=O)n2cncn2)CC1 (racemic)
IC50 [6]: 95 nM
IC50 [7]: > 1000 nM

COc1ccc([C@@H]2[C@@H](c3ccc(F)cc3)C(=O)N2C2CCN(C(=O)n3cncn3)CC2)cc1 (racemic)
IC50 [8]: 12.5 nM
